One compound from ChEMBL document CHEMBL4145654, “Structure-Based Discovery of CF53 as a Potent and Orally Bioavailable Bromodomain and Extra-Terminal (BET) Bromodomain Inhibitor” (J Med Chem, 2018) can be followed below.

Data set [1] deals with Bromodomain testis-specific protein (Homo sapiens, UniProt Q58F21). Description: Binding affinity to human BRDT bromodomain 2 (K250 to E382 residues) expressed in bacterial expression system by BROMOscan assay.
In another data set the test system is Mus musculus. The data set can be described thus: Toxicity in SCID mouse xenografted with human MDA-MB-231 cells assessed as change in body weight at 10 to 50 mg/kg administered via oral gavage measured 2 to 3 times per week during compound dosing and measured weekly post treatment. The data set is classed as organism-based. To be noted: in vivo. The gist of the method: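 Xenografts raised by subcutaneous dorsal injection of 5 × 10⁶ cells in 50% Matrigel into SCID mice, one tumor per mouse. Mice randomized to treatment or vehicle groups at about 100 mm3 tumor volume. Compounds given by oral gavage at the indicated dose-schedules, with percentage body-weight change tracked alongside tumor volume (L × W²/2).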
(A xenograft is tissue or cells of one species grown in another, often human tumour cells in immunodeficient mice.)

The species entered for data set [2] is Homo sapiens. The data set can be described thus: Selectivity index, ratio of Kd for human CECR2 (P423 to D543 residues) to Kd for human BRD2 bromodomain 1 (K71 to N194 residues).
Data set [3] is filed under the species Homo sapiens. The data set can be described thus: Selectivity index, ratio of Kd for human EP300 (A1040 to G1161 residues) to Kd for human BRDT bromodomain 2 (K250 to E382 residues).
In data set [4] the test system is MDA-MB-231. The data set can be described thus: Antitumor activity against human MDA-MB-231 cells xenografted in SCID mouse assessed as tumor growth inhibition at 25 mg/kg administered via oral gavage measured on day 44. The data set is classed as functional. Conditions: MDA-MB-231, po, 1056 h, read-out: TGI. The gist of the method:
(§1)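 SCID mice were implanted subcutaneously on the dorsal side with 5 × 10⁶ MDA-MB-231 or RS4;11 cells in 50% Matrigel, one tumor per mouse. At ca. 100 mm3, mice were randomized to treatment or vehicle groups and dosed by oral gavage. Tumor volume = L × W²/2. Body weight change tracked. p values by two-tailed unpaired t-test.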

Data set [5] can be described thus: Oral bioavailability in Balb/c mouse at 25 mg/kg by LC-MS/MS analysis. The data set is classed as ADME, organism-based. Conditions: in vivo. The gist of the method: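 Balb/c mice dosed iv at 5.0 mg/kg or po at 25 mg/kg, compound in vehicle of 20% (v/v) PCP and 70% (v/v) PBS. Serial blood samples taken at 0, 5, 15, 30 min and 1, 2, 4, 6, 8, 24 h. Plasma obtained by centrifugation and stored at −80 °C. Analysis by LC-MS/MS, positive-ion MRM. Parameters from noncompartmental analysis.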

Data set [6] is described as follows: Plasma concentration in SCID mouse xenografted with human MDA-MB-231 cells at 50 mg/kg administered via oral gavage measured after 1 hr. It counts as ADME, organism-based. The gist of the method: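 Limited PK in SCID mice bearing MDA-MB-231 tumors, 50 mg/kg given by oral gavage. Plasma and tumor tissue drug levels measured at two time points per compound. Values are the mean of two mice/tumors per time point.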

The species named for data set [7] is Homo sapiens. The data set can be described thus: Selectivity index, ratio of Kd for human CREBBP (R1081 to G1197 residues) to Kd for human BRD4 bromodomain 2 (K333 to E460 residues).
Data set [8] deals with ATPase family AAA domain-containing protein 2B (Homo sapiens, UniProt Q9ULI0). The data set can be described thus: Binding affinity to human ATAD2B (Q955 to R1082 residues) expressed in bacterial expression system by BROMOScan assay.
ATPase family AAA domain-containing protein 2B, sequence (Q9ULI0 whole entry, the tested form may be a part): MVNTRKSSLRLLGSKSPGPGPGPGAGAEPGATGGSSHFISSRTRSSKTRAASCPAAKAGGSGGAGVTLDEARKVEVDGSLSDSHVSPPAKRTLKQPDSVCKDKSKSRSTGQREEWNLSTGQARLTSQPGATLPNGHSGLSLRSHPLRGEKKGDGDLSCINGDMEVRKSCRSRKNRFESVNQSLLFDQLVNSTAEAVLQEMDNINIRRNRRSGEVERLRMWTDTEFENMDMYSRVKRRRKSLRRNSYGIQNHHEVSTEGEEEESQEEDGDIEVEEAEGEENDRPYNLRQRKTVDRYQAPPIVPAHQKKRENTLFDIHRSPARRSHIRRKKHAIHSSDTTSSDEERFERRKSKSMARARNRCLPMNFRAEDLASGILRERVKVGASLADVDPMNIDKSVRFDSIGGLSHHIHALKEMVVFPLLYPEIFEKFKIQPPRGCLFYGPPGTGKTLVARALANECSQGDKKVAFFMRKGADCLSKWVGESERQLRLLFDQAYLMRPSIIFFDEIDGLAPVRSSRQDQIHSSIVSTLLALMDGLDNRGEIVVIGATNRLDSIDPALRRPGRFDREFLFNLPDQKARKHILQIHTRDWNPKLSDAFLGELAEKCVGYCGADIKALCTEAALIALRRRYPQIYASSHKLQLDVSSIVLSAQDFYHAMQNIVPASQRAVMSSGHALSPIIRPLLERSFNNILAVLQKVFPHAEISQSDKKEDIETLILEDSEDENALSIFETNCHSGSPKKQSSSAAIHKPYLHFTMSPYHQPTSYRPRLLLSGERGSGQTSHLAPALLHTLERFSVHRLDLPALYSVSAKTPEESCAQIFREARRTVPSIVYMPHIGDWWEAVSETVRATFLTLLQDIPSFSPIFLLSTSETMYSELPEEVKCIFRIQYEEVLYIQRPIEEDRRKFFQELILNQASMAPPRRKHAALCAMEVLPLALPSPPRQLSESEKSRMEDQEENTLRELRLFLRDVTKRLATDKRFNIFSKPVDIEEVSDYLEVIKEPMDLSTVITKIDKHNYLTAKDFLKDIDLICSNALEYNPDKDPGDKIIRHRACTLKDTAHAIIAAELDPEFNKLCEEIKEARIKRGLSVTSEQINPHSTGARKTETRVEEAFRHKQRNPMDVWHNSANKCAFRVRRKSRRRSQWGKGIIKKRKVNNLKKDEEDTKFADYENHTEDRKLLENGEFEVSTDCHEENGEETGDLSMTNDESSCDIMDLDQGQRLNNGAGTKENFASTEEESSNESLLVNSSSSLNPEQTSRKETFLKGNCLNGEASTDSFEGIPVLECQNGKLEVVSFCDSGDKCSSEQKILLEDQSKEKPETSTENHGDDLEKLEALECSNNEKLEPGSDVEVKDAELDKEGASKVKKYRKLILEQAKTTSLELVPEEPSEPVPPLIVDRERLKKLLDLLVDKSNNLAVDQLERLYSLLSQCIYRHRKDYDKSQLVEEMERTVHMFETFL
For data set [9], the species on record is Homo sapiens. The data set can be described thus: Selectivity index, ratio of Kd for human CECR2 (P423 to D543 residues) to Kd for human BRD3 bromodomain 2 (G306 to P416 residues).
Data set [10] concerns the target Bromodomain adjacent to zinc finger domain protein 2B (Homo sapiens, UniProt Q9UIF8). Description: Binding affinity to human BAZ2B (S2054 to S2168 residues) expressed in bacterial expression system by BROMOScan assay.
The target in data set [11] is Bromodomain-containing protein 9 (Homo sapiens, UniProt Q9H8M2). Description: Binding affinity to human BRD9 (R130 to V259 residues) expressed in bacterial expression system by BROMOScan assay.
The test system of data set [12] is MDA-MB-231. Description: Antitumor activity against human MDA-MB-231 cells xenografted in SCID mouse assessed as tumor growth inhibition at 50 mg/kg administered via oral gavage measured on day 44. To be noted: MDA-MB-231, po, 1056 h, read-out: TGI. The data set is classed as functional. In a few lines:
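Each SCID mouse received a single dorsal subcutaneous tumor of 5 × 10⁶ RS4;11 or MDA-MB-231 cells in 50% Matrigel. At about 100 mm3, mice were randomised to treatment or vehicle control groups. Dosing was by oral gavage at the stated schedules. Tumor volume was L × W²/2, and body weight was tracked. TGI versus vehicle at end of treatment was tested by unpaired two-tailed t-test.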

The species entered for data set [13] is Homo sapiens. Description: Selectivity index, ratio of Kd for human CREBBP (R1081 to G1197 residues) to Kd for human BRDT bromodomain 2 (K250 to E382 residues).
Data set [14] addresses Bromodomain-containing protein 7 (Homo sapiens, UniProt Q9NPI1). Description: Binding affinity to human BRD7 (L125 to R254 residues) expressed in bacterial expression system by BROMOScan assay.
The target in data set [15] is E3 ubiquitin-protein ligase TRIM33 (Homo sapiens, UniProt Q9UPN9). The data set can be described thus: Binding affinity to human TRIM33-phd-bromo (D882 to A1087 residues) expressed in bacterial expression system by BROMOscan assay.
The species named for data set [16] is Homo sapiens. Description: Selectivity index, ratio of Kd for human CECR2 (P423 to D543 residues) to Kd for human BRDT bromodomain 2 (K250 to E382 residues).
The nature of data set [17]: Plasma concentration in SCID mouse xenografted with human MDA-MB-231 cells at 50 mg/kg administered via oral gavage measured after 6 hrs. It counts as ADME, organism-based. The gist of the method: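 SCID mice carrying MDA-MB-231 tumors dosed orally at 50 mg/kg. Plasma drug level determined by LC-MS/MS (positive-ion MRM, C18 column, formic acid/acetonitrile gradient). Value is the mean from two mice per time point.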

The target in a further data set is CREB-binding protein (Homo sapiens, UniProt Q92793). Description: Binding affinity to human CREBBP (R1081 to G1197 residues) expressed in bacterial expression system by BROMOscan assay.
CREB-binding protein, sequence (Q92793 whole entry, the tested form may be a part): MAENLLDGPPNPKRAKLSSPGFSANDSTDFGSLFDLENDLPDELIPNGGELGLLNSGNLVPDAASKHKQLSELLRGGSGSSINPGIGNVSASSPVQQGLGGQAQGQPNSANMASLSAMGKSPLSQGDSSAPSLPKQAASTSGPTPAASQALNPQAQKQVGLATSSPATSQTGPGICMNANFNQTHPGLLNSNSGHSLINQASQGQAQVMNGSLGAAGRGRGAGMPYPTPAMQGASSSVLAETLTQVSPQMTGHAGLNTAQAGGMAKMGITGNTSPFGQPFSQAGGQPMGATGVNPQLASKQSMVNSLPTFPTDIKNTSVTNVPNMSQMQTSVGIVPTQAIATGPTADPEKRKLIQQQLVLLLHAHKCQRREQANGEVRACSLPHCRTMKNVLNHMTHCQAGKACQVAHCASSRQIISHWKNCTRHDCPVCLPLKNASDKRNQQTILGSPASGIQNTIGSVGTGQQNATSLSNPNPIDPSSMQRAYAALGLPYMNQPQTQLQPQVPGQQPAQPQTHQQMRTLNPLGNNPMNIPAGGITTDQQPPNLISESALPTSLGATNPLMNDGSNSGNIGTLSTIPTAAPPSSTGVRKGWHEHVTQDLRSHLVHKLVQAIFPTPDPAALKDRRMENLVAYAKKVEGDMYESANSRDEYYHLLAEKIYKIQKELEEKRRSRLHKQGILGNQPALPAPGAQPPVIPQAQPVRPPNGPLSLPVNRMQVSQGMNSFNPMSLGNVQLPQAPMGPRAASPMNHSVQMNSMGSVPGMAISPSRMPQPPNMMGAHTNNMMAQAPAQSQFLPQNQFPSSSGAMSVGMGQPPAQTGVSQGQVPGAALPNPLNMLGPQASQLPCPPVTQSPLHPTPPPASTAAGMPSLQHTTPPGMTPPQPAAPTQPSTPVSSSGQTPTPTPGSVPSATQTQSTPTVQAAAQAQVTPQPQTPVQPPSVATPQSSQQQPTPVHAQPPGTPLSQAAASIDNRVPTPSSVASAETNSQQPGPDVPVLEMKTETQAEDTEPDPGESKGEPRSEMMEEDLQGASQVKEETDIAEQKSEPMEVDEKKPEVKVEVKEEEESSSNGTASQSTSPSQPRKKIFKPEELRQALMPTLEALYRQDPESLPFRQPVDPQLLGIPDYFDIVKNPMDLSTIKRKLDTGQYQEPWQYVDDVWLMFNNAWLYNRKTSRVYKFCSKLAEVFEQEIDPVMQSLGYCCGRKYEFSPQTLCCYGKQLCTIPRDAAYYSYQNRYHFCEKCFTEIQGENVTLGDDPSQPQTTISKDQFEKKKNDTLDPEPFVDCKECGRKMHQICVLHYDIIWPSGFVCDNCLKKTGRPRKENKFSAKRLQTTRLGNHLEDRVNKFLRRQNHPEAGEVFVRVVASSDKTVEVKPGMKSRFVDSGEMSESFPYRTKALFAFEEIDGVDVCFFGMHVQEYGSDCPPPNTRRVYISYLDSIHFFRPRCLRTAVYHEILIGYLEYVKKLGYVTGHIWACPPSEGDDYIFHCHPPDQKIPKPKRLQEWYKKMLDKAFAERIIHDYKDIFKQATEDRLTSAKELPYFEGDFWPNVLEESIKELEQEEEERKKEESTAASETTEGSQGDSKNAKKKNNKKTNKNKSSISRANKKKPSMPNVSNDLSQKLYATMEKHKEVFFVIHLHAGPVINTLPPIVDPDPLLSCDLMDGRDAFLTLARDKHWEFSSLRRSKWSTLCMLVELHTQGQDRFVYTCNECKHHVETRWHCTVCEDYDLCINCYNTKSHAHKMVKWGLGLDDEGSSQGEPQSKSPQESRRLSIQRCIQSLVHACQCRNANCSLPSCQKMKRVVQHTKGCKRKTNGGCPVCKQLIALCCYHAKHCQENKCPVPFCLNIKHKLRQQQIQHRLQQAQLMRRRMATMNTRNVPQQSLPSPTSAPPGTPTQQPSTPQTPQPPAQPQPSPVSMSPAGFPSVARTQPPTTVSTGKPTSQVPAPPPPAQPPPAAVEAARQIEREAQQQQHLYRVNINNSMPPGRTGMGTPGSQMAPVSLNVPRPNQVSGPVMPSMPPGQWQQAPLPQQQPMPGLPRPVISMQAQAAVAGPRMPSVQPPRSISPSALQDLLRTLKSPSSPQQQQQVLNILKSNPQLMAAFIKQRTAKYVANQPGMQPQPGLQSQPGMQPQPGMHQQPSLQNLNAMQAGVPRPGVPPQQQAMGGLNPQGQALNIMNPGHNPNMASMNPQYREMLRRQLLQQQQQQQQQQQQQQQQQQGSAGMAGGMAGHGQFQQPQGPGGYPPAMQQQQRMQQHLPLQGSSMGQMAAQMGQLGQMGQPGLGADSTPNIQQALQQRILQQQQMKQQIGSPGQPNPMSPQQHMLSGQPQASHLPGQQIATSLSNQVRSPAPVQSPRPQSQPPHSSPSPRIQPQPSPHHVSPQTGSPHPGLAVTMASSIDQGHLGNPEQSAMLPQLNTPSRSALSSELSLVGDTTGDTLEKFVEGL
The target of data set [18] is Bromodomain-containing protein 8 (Homo sapiens, UniProt Q9H0E9). The data set can be described thus: Inhibition of BRD8 bromodomain 2 (unknown origin) by BROMOScan assay.
Bromodomain-containing protein 8, sequence (Q9H0E9 whole entry, the tested form may be a part): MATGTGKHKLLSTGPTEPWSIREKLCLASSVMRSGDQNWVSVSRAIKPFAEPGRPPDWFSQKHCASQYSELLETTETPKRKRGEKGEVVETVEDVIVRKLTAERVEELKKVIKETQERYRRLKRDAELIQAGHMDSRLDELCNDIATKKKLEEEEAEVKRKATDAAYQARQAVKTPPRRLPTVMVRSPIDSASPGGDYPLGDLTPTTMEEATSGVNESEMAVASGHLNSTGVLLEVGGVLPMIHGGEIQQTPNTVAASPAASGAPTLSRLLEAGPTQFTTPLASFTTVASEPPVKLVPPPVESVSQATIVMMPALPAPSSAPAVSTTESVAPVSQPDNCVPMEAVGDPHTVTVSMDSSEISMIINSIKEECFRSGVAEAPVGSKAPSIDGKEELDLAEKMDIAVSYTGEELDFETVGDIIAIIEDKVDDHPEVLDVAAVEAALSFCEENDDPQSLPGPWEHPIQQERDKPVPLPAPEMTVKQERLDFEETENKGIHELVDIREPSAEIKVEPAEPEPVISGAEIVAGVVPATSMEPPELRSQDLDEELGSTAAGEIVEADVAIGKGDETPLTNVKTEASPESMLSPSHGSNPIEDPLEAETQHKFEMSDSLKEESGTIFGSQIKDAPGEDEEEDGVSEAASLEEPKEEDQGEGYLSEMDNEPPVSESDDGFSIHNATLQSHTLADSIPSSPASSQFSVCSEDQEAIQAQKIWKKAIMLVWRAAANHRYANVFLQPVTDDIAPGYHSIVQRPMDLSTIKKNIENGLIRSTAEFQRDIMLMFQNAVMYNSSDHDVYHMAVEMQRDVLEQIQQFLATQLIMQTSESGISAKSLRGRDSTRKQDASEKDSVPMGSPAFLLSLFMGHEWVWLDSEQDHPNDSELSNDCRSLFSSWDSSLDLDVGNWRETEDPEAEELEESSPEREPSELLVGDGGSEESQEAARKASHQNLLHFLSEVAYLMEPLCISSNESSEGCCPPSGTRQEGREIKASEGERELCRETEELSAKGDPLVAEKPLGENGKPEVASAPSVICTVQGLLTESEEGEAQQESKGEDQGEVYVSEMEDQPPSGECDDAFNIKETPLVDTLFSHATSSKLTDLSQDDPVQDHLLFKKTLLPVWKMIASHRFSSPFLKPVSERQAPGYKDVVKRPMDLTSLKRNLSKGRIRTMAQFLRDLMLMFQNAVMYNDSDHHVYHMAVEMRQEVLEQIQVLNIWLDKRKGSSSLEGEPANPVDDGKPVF
The species entered for data set [19] is Homo sapiens. The data set can be described thus: Selectivity index, ratio of Kd for human EP300 (A1040 to G1161 residues) to Kd for human BRD3 bromodomain 2 (G306 to P416 residues).
For a further data set, the system named is RS4-11. The data set can be described thus: Antitumor activity against human RS4:11 cells xenografted in SCID mouse assessed as tumor growth inhibition at 25 mg/kg administered via oral gavage measured on day 35. Conditions: RS4-11, po, 840 h, read-out: TGI. The data set is classed as functional. The gist of the method:
as §1

For `COc1cc2c(cc1-c1c(C)noc1C)[nH]c1nc(C)nc(Nc3cc(C4CC4)nn3C)c12`, the Kd in data set [1] was 0.0021 µM; in [8], more than 5 µM; in data set [10] it was more than 5 µM; in [11] it was more than 5 µM; in data set [14], more than 5 µM; in [15], more than 5 µM. In addition, the figures for the dissociation constant (Kd) (on CREB-binding protein; in data set [18]) were 0.047 µM and more than 5 µM, respectively. The Activity entry with Mus musculus is on record as “Non-Toxic”. The Selectivity Index in the data set filed under Homo sapiens [2] is more than 50; in the data set listed under Homo sapiens [3], more than 50; in the data set filed under Homo sapiens [7] it was more than 20; in the data set listed under Homo sapiens [9], more than 50; in the data set listed under Homo sapiens [13], more than 20; in the data set filed under Homo sapiens [16], more than 50. Moreover, in the data set filed under Homo sapiens [19], the Selectivity Index was more than 50. Besides, the inhibition in vivo at 25 mg/kg amounted to 67.6% in the data set on MDA-MB-231 [4] and 49.3% with RS4-11. Moreover, in data set [5], the bioavailability turned out to be 71.3%. The concentration at 1 h in data set [6] amounted to 12600 ng/mL. Further, the inhibition in vivo at 50 mg/kg in the data set with MDA-MB-231 [12] was 77.3%. Besides, the concentration at 6 h in [17] is 7360 ng/mL.

In general, Kd refers to the equilibrium constant for the complex coming apart. What is called bioavailability is the share of a dose that reaches the circulation, judged against a reference dose that is usually intravenous. Low readings indicate little systemic uptake, high ones much systemic uptake.
